Test results reported in ChEMBL document CHEMBL2396530, “In vitro and in vivo evaluation of polymethylene tetraamine derivatives as NMDA receptor channel blockers” (Bioorg Med Chem Lett, 2013).
Calls of active or inactive are those of the source. No cut-off for these calls is given here.

How the values were obtained:
[1] = system: Mus musculus; test: Antithrombotic activity in photochemically-induced thrombosis C57B/L mouse model assessed as decrease in brain infarction size at 1 to 10 mg/kg, iv after 24 hrs; type: functional, organism-based
[2] = target: Glutamate NMDA receptor; GRIN1/GRIN2A (Homo sapiens, UniProt Q05586+Q12879); test: Antagonist activity at recombinant GluN1/GluN2A receptor (unknown origin) expressed in Xenopus laevis oocytes assessed as inhibition of glycine/glutamate-induced inward current at -70mV by two-electrode voltage clamp assay; type: cell-based, Oocyte
Method in brief: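 Xenopus oocytes injected with GluN1 plus GluN2A cRNA at 1:5 ratio (0.1–4 ng GluN1 plus 0.5–20 ng GluN2A). Two-electrode voltage clamp at -70 mV. Receptors activated by superfusing glycine and glutamate (10 µM). Inward currents recorded. Concentration–inhibition curves built from 5 concentrations per compound to give IC50.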

[3] = system: Mus musculus; test: Antithrombotic activity in photochemically-induced thrombosis C57B/L mouse model assessed as decrease in brain infarction size at 10 mg/kg, iv after 24 hrs; type: functional, organism-based; parameters: dose 10 mg/kg
[4] = system: Mus musculus; test: Antithrombotic activity in photochemically-induced thrombosis C57B/L mouse model assessed as decrease in brain infarction size at 0.4 mg/kg, iv after 24 hrs; type: functional, organism-based; parameters: dose 0.4 mg/kg

Chain of Glutamate NMDA receptor; GRIN1/GRIN2A (Q12879 whole entry, other chains not shown): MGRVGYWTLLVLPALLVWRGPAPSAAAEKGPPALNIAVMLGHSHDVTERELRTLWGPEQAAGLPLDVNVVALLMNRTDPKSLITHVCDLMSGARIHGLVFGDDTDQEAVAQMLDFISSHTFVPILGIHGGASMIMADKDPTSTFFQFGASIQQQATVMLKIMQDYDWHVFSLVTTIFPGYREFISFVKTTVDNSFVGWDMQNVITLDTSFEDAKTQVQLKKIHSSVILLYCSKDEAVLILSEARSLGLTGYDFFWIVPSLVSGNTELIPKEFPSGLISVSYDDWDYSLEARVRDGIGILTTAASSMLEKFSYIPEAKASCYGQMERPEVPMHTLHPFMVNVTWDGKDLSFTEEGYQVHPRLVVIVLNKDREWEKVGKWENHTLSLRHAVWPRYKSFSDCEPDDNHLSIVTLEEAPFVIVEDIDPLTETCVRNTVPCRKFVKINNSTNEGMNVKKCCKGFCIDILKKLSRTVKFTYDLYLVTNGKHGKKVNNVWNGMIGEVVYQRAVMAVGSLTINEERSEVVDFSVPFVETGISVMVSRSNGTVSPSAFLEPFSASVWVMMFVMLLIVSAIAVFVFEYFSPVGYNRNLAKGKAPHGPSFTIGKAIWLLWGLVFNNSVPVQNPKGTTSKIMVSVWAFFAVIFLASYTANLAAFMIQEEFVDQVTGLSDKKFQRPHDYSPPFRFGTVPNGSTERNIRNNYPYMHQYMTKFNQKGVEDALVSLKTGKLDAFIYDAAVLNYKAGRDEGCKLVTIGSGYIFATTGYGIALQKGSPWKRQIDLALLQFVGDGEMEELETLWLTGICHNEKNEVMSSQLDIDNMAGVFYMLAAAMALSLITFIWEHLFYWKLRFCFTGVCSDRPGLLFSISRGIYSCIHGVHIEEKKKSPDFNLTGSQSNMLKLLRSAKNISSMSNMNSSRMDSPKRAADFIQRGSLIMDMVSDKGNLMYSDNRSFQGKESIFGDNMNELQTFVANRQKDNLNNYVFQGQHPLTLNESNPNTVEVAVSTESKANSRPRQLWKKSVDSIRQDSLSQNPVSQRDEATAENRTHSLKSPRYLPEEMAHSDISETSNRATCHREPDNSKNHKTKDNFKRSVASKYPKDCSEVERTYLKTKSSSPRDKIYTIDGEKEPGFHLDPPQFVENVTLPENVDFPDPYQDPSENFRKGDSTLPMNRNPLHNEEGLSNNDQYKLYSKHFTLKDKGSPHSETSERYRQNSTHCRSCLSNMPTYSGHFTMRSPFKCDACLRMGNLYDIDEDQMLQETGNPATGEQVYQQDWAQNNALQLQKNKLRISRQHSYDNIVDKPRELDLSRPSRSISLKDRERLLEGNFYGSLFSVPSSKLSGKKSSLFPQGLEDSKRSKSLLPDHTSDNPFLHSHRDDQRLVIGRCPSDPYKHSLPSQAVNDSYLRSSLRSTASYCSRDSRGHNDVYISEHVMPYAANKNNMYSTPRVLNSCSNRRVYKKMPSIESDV

Row | SMILES | Activity [1] | IC50 [2] [nM] | Activity [3] | Activity [4]
1 | c1ccc(C(CNCCCCCCNCCCCCCCCCCCCNCCCCCCNCC(c2ccccc2)c2ccccc2)c2ccccc2)cc1 | inactive | 4.2 | – | –
2 | c1ccc(C(CNCCCCCCNCCCCCCCCNCCCCCCNCC(c2ccccc2)c2ccccc2)c2ccccc2)cc1 | inactive | 11 | – | –
3 | CC12CC3CC(C)(C1)CC(N)(C3)C2 | – | – | Active | –
4 | COc1ccccc1CNCCCCCNCCCCCCNCCCCCNCc1ccccc1OC | – | 315 | – | Active
5 | COc1ccccc1CNCCCCCNCCCCCCCCCCNCCCCCNCc1ccccc1OC | inactive | 89.3 | – | –
6 | COc1ccccc1CNCCCCCCCCNCCCCCCNCCCCCCCCNCc1ccccc1OC | inactive | 257 | – | –
7 | COc1ccccc1CNCCCCCCNCCCCCCCCNCCCCCCNCc1ccccc1OC [METHOCTRAMINE] | inactive | 138 | – | –
